According to ChEMBL document CHEMBL1649284 (Antimicrob Agents Chemother, 2009):
Numbered stars: 1 amine (or outer) side, 2 acyl side, 3 side chain; on linkers, the order of the positions; unused ones are H or OH. Bridge positions count the residues as written; N and C are the ends. Square brackets hold non-standard residues; d marks the D form. Peptide text beside a SMILES is read from it. * marks the point of attachment. pTerphenylCO(4''-OnC5H11) = CCCCCOc1ccc(-c2ccc(-c3ccc(C(=O)*)cc3)cc2)cc1; Orn(4R-OH,5R-OH) = O=C([C@H](C[C@@H](O)[C@@H](O)N[*:3])N[*:1])[*:2]; hTyr(3S-OH,4S-OH) = N[C@H](C(=O)O)[C@H](O)[C@@H](O)c1ccc(O)cc1; Pro(3S-OH,4S-Me) = C[C@H]1CN[C@H](C(=O)O)[C@H]1O; Hyp = O=C(O)[C@@H]1C[C@@H](O)CN1

Assays:
[1] = AUC (0 to t) in healthy human at 6 mg/kg, iv for every 12 hrs on day 1 as 120 mins infusions followed by maintenance dose of 4 mg/kg every 12 hrs on day 2 and single 4 mg/kg dose on day 3 as 100 mins infusions; type: ADME, organism-based; conditions: plasma
Procedure, shortened: (§1)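 Dose by actual body weight, rounded to nearest mg. Duplicate plasma samples at 0 h, 100 min, and 2, 4, 8, 12, 24 h after the day-3 dose start. HPLC-MS/MS (range 10.0–5,000 ng/ml). Noncompartmental analysis per participant; AUC0-τ by linear-log trapezoidal rule, τ = 12 h.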

[2] = Drug level in healthy human epithelial lining fluid at 6 mg/kg, iv for every 12 hrs on day 1 as 120 mins infusions followed by maintenance dose of 4 mg/kg every 12 hrs on day 2 and single 4 mg/kg dose on day 3 as 100 mins infusions after 12 hrs of last dose; type: ADME, organism-based; conditions: read-out: Drug uptake
Procedure, shortened: (§2)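 Single bronchoscopy with BAL in healthy adults (5 per time point) after the third co-dose, following 6 h fasting. Supernatant (400 × g, 4°C, 10 min) mixed 1:1 with methanol. Both drugs measured by HPLC-MS/MS with saline surrogate-matrix calibrators. ELF volume estimated by urea dilution, with urea in BAL and simultaneous serum measured colorimetrically. Total drug reported.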

[3] = Drug level in healthy human epithelial lining fluid at 6 mg/kg, iv for every 12 hrs on day 1 as 120 mins infusions followed by maintenance dose of 4 mg/kg every 12 hrs on day 2 and single 4 mg/kg dose on day 3 as 100 mins infusions after 8 hrs of last dose; type: ADME, organism-based; conditions: read-out: Drug uptake; procedure, shortened: as §2
[4] = Drug level in healthy human alveolar macrophage at 6 mg/kg, iv for every 12 hrs on day 1 as 120 mins infusions followed by maintenance dose of 4 mg/kg every 12 hrs on day 2 and single 4 mg/kg dose on day 3 as 100 mins infusions after 4 hrs of last dose; type: ADME, organism-based; conditions: alveolar macrophages, read-out: Drug uptake
Procedure, shortened: (§3)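 Single bronchoscopy with BAL in healthy adults (5 per time point) after the third co-dose, following 6 h fasting and lidocaine anaesthesia. BAL centrifuged at 400 × g, 4°C, 10 min. Cell pellet lysed in 0.9% NaCl/methanol (1:1). Both drugs measured by HPLC-MS/MS against saline surrogate-matrix standards. AM concentration calculated from manual cell counts and a mean AM volume of 2.42 μl/10^6 cells. Total drug reported.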

[5] = Tmax in healthy human at 6 mg/kg, iv for every 12 hrs on day 1 as 120 mins infusions followed by maintenance dose of 4 mg/kg every 12 hrs on day 2 and single 4 mg/kg dose on day 3 as 100 mins infusions; type: ADME, organism-based; conditions: in vivo; procedure, shortened: as §1
[6] = Drug level in healthy human alveolar macrophage at 6 mg/kg, iv for every 12 hrs on day 1 as 120 mins infusions followed by maintenance dose of 4 mg/kg every 12 hrs on day 2 and single 4 mg/kg dose on day 3 as 100 mins infusions after 8 hrs of last dose; type: ADME, organism-based; conditions: alveolar macrophages, read-out: Drug uptake; procedure, shortened: as §3
[7] = Elimination half life in healthy human at 6 mg/kg, iv for every 12 hrs on day 1 as 120 mins infusions followed by maintenance dose of 4 mg/kg every 12 hrs on day 2 and single 4 mg/kg dose on day 3 as 100 mins infusions; type: ADME, organism-based; conditions: in vivo, read-out: beta t1/2 (converted)
[8] = Drug level in healthy human alveolar macrophage at 6 mg/kg, iv for every 12 hrs on day 1 as 120 mins infusions followed by maintenance dose of 4 mg/kg every 12 hrs on day 2 and single 4 mg/kg dose on day 3 as 100 mins infusions after 12 hrs of last dose; type: ADME, organism-based; conditions: alveolar macrophages, read-out: Drug uptake; procedure, shortened: as §3
[9] = Drug level in healthy human epithelial lining fluid at 6 mg/kg, iv for every 12 hrs on day 1 as 120 mins infusions followed by maintenance dose of 4 mg/kg every 12 hrs on day 2 and single 4 mg/kg dose on day 3 as 100 mins infusions after 4 hrs of last dose; type: ADME, organism-based; conditions: read-out: Drug uptake; procedure, shortened: as §2
[10] = Drug level healthy human plasma at 6 mg/kg, iv for every 12 hrs on day 1 as 120 mins infusions followed by maintenance dose of 4 mg/kg every 12 hrs on day 2 and single 4 mg/kg dose on day 3 as 100 mins infusions after 8 hrs of last dose; type: ADME, organism-based; conditions: read-out: Drug uptake
[11] = Cmax in healthy human at 6 mg/kg, iv for every 12 hrs on day 1 as 120 mins infusions followed by maintenance dose of 4 mg/kg every 12 hrs on day 2 and single 4 mg/kg dose on day 3 as 100 mins infusions; type: ADME, organism-based; parameters: dose 6 mg/kg, route intravenous; conditions: in vivo; procedure, shortened: as §1
[12] = Volume of distribution at steady state in healthy human at 6 mg/kg, iv for every 12 hrs on day 1 as 120 mins infusions followed by maintenance dose of 4 mg/kg every 12 hrs on day 2 and single 4 mg/kg dose on day 3 as 100 mins infusions; type: ADME, organism-based; conditions: in vivo, read-out: Vdss; procedure, shortened: as §1
[13] = Drug level healthy human plasma at 6 mg/kg, iv for every 12 hrs on day 1 as 120 mins infusions followed by maintenance dose of 4 mg/kg every 12 hrs on day 2 and single 4 mg/kg dose on day 3 as 100 mins infusions after 4 hrs of last dose; type: ADME, organism-based; conditions: read-out: Drug uptake
[14] = Drug level healthy human plasma at 6 mg/kg, iv for every 12 hrs on day 1 as 120 mins infusions followed by maintenance dose of 4 mg/kg every 12 hrs on day 2 and single 4 mg/kg dose on day 3 as 100 mins infusions after 12 hrs of last dose; type: ADME, organism-based; conditions: read-out: Drug uptake
[15] = Drug level healthy human plasma at 200 mg, iv on day 1 as 200 mins infusion followed by maintenance dose of 100 mg every 24 hrs on days 2 and 3 as 100 mins infusions after 12 hrs of last dose; type: ADME, organism-based; conditions: read-out: Drug uptake
[16] = Drug level healthy human alveolar macrophage at 200 mg, iv on day 1 as 200 mins infusion followed by maintenance dose of 100 mg every 24 hrs on days 2 and 3 as 100 mins infusions after 24 hrs of last dose; type: ADME, organism-based; conditions: alveolar macrophages, read-out: Drug uptake; procedure, shortened: as §3
[17] = Drug level healthy human epithelial lining fluid at 200 mg, iv on day 1 as 200 mins infusion followed by maintenance dose of 100 mg every 24 hrs on days 2 and 3 as 100 mins infusions after 8 hrs of last dose; type: ADME, organism-based; conditions: read-out: Drug uptake; procedure, shortened: as §2
[18] = Drug level healthy human epithelial lining fluid at 200 mg, iv on day 1 as 200 mins infusion followed by maintenance dose of 100 mg every 24 hrs on days 2 and 3 as 100 mins infusions after 4 hrs of last dose; type: ADME, organism-based; conditions: read-out: Drug uptake; procedure, shortened: as §2
[19] = Cmax in healthy human at 200 mg, iv on day 1 as 200 mins infusion followed by maintenance dose of 100 mg every 24 hrs on days 2 and 3 as 100 mins infusions; type: ADME, organism-based; parameters: dose 200 mg, route intravenous; conditions: in vivo
Procedure, shortened: (§4)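 Duplicate blood draws at 0 h, 100 min (end of infusion), and 2, 4, 8, 12, 24 h after the day-3 dose start. Plasma measured by HPLC-MS/MS (range 50.0–20,000 ng/ml). Noncompartmental analysis, per participant; AUC0-τ by linear-log trapezoidal rule, τ = 24 h.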

[20] = Drug level healthy human alveolar macrophage at 200 mg, iv on day 1 as 200 mins infusion followed by maintenance dose of 100 mg every 24 hrs on days 2 and 3 as 100 mins infusions after 8 hrs of last dose; type: ADME, organism-based; conditions: alveolar macrophages, read-out: Drug uptake; procedure, shortened: as §3
[21] = tested on: Homo sapiens; assay: Total body clearance in healthy human at 200 mg, iv on day 1 as 200 mins infusion followed by maintenance dose of 100 mg every 24 hrs on days 2 and 3 as 100 mins infusions; type: ADME, organism-based; conditions: in vivo; procedure, shortened: as §4
[22] = Elimination half life in healthy human at 200 mg, iv on day 1 as 200 mins infusion followed by maintenance dose of 100 mg every 24 hrs on days 2 and 3 as 100 mins infusions; type: ADME, organism-based; conditions: in vivo, read-out: beta t1/2 (converted)
[23] = Drug level healthy human plasma at 200 mg, iv on day 1 as 200 mins infusion followed by maintenance dose of 100 mg every 24 hrs on days 2 and 3 as 100 mins infusions after 24 hrs of last dose; type: ADME, organism-based; conditions: read-out: Drug uptake
[24] = Drug level healthy human epithelial lining fluid at 200 mg, iv on day 1 as 200 mins infusion followed by maintenance dose of 100 mg every 24 hrs on days 2 and 3 as 100 mins infusions after 24 hrs of last dose; type: ADME, organism-based; conditions: read-out: Drug uptake; procedure, shortened: as §2
[25] = Drug level healthy human plasma at 200 mg, iv on day 1 as 200 mins infusion followed by maintenance dose of 100 mg every 24 hrs on days 2 and 3 as 100 mins infusions after 8 hrs of last dose; type: ADME, organism-based; conditions: read-out: Drug uptake
[26] = tested on: Homo sapiens; assay: AUC (0 to t) in healthy human at 200 mg, iv on day 1 as 200 mins infusion followed by maintenance dose of 100 mg every 24 hrs on days 2 and 3 as 100 mins infusions; type: ADME, organism-based, Plasma; conditions: in vivo; procedure, shortened: as §4
[27] = Volume of distribution at steady state in healthy human at 200 mg, iv on day 1 as 200 mins infusion followed by maintenance dose of 100 mg every 24 hrs on days 2 and 3 as 100 mins infusions; type: ADME, organism-based; conditions: in vivo, read-out: Vdss; procedure, shortened: as §4
[28] = Drug level healthy human epithelial lining fluid at 200 mg, iv on day 1 as 200 mins infusion followed by maintenance dose of 100 mg every 24 hrs on days 2 and 3 as 100 mins infusions after 12 hrs of last dose; type: ADME, organism-based; conditions: read-out: Drug uptake; procedure, shortened: as §2
[29] = Drug level healthy human alveolar macrophage at 200 mg, iv on day 1 as 200 mins infusion followed by maintenance dose of 100 mg every 24 hrs on days 2 and 3 as 100 mins infusions after 12 hrs of last dose; type: ADME, organism-based; conditions: alveolar macrophages, read-out: Drug uptake; procedure, shortened: as §3
[30] = Drug level healthy human plasma at 200 mg, iv on day 1 as 200 mins infusion followed by maintenance dose of 100 mg every 24 hrs on days 2 and 3 as 100 mins infusions after 4 hrs of last dose; type: ADME, organism-based; conditions: read-out: Drug uptake
[31] = Tmax in healthy human at 200 mg, iv on day 1 as 200 mins infusion followed by maintenance dose of 100 mg every 24 hrs on days 2 and 3 as 100 mins infusions; type: ADME, organism-based; conditions: in vivo; procedure, shortened: as §4
[32] = Drug level healthy human alveolar macrophage at 200 mg, iv on day 1 as 200 mins infusion followed by maintenance dose of 100 mg every 24 hrs on days 2 and 3 as 100 mins infusions after 4 hrs of last dose; type: ADME, organism-based; conditions: alveolar macrophages, read-out: Drug uptake; procedure, shortened: as §3

C[C@@H](c1ncncc1F)[C@](O)(Cn1cncn1)c1ccc(F)cc1F [VORICONAZOLE]
AUC(0-t) [1]: 39500 ng·h/mL
concentration at 12 h [2]: 17200 ng/mL
concentration at 8 h [3]: 10100 ng/mL
concentration at 4 h [4]: 20600 ng/mL
Tmax [5]: 1.8 h
concentration at 8 h [6]: 10300 ng/mL
half-life [7]: 6.9 h
concentration at 12 h [8]: 14400 ng/mL
concentration at 4 h [9]: 48300 ng/mL
concentration at 8 h [10]: 1700 ng/mL
Cmax [11]: 5300 ng/mL
Vd [12]: 110 L
concentration at 4 h [13]: 5300 ng/mL
concentration at 12 h [14]: 2200 ng/mL

CCCCCOc1ccc(-c2ccc(-c3ccc(C(=O)N[C@H]4C[C@@H](O)[C@@H](O)NC(=O)[C@@H]5[C@@H](O)[C@@H](C)CN5C(=O)[C@H]([C@@H](C)O)NC(=O)[C@H]([C@H](O)[C@@H](O)c5ccc(O)cc5)NC(=O)[C@@H]5C[C@@H](O)CN5C(=O)[C@H]([C@@H](C)O)NC4=O)cc3)cc2)cc1 [ANIDULAFUNGIN] ({pTerphenylCO(4''-OnC5H11)}-[Orn(4R-OH,5R-OH)]T[Hyp][hTyr(3S-OH,4S-OH)]T[Pro(3S-OH,4S-Me)]; lactam 1-C)
concentration at 12 h [15]: 4400 ng/mL
concentration at 24 h [16]: 103000 ng/mL
concentration at 8 h [17]: 800 ng/mL
concentration at 4 h [18]: 900 ng/mL
Cmax [19]: 6600 ng/mL
concentration at 8 h [20]: 37900 ng/mL
clearance [21]: 17.1 mL/min
half-life [22]: 20.8 h
concentration at 24 h [23]: 3000 ng/mL
concentration at 24 h [24]: 1100 ng/mL
concentration at 8 h [25]: 5100 ng/mL
AUC [26]: 101000 ng·h/mL
Vd [27]: 30.8 L
concentration at 12 h [28]: 800 ng/mL
concentration at 12 h [29]: 42700 ng/mL
concentration at 4 h [30]: 6000 ng/mL
Tmax [31]: 1.9 h
concentration at 4 h [32]: 44600 ng/mL
